Assay results from PMC12799515 (Journal of Orthopaedic Translation, 2025).

Experiments:
[1] = test system: OCN, RUNX2, ALP in inTPCs; assay: Western blotting of osteogenic-related proteins in inTPCs; format: cell-based, C57BL/6 J mice; details: for protein expression of OCN, RUNX2, ALP: 1 μM CCCP or 5 μM CsA, three stimulation cycles in ODM, vs vehicle
How it was run: (§1)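 Mouse tendon cells were treated in one of two ways: three 4-day cycles (2 days ODM with test compound or solvent, then 2 days plain ODM), or 2 days of osteogenic induction with 100 nM Slc25a4 siRNA (RNAiMAX) ±1 μM test compound added on day 2. Proteins were extracted in RIPA with protease/phosphatase inhibitors, heated to 100 °C for 10 min, separated by SDS-PAGE, transferred to PVDF, blocked with 5% milk and detected by ECL. Bands were quantified by densitometry.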

[2] = test system: osteogenic-related genes Ocn, Runx2, Alpl in inTPCs; assay: qRT–PCR of osteogenic-related genes in inTPCs; format: cell-based, C57BL/6 J mice; details: 1 μM CCCP or 5 μM CsA, three stimulation cycles in ODM, vs vehicle
How it was run: (§2)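 Mouse tendon cells (passage 3–4) received three 4-day cycles: 2 days of ODM containing test compound or equal-volume solvent, then 2 days of plain ODM. Transcripts were measured by SYBR Green qRT–PCR, normalised to Gapdh, with relative expression calculated by the 2−ΔΔCt method.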

[3] = test system: PINK1, Parkin, LC3BⅡ, p62 in inTPCs; assay: Western blotting of mitophagy-related proteins in inTPCs; format: cell-based, C57BL/6 J mice
How it was run: as §1

[4] = test system: mitophagy-related genes Pink1, Prkn, LC3b, p62 in inTPCs; assay: qRT–PCR of mitophagy-related genes in inTPCs; format: cell-based, C57BL/6 J mice; details: 1 μM CCCP or 5 μM CsA, three stimulation cycles in ODM, vs vehicle
How it was run: as §2

inTPCs [5] = assay: ALP and ARS staining of inTPCs; format: cell-based, C57BL/6 J mice; details: 1 μM CCCP or 5 μM CsA, vs vehicle; for ARS staining: four stimulation cycles; for ALP staining: three stimulation cycles
How it was run: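 Mouse tendon cells were digested with collagenase, grown in low-glucose DMEM/15% FBS and used at passage 3–4. Each cycle was 2 days of ODM (high-glucose DMEM, 10−8 M dexamethasone, 50 μg/mL vitamin C, 10 mM β-glycerol phosphate, 10% FBS) with test compound or solvent, then 2 days of plain ODM. ALP: 3 cycles, 4% PFA 30 min, BCIP/NBT stain. ARS: 4 cycles, kit fixative 20 min. Positive ratio quantified by image analysis.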

mitophagy = details: cited from earlier work
inTPCs [6] = assay: Cell viability; format: cell-based, C57BL/6 J mice; details: 1 μM CCCP or 5 μM CsA, 48 h
How it was run: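 Mouse tendon cells (passage 3–4) were seeded in 96-well plates and exposed to test compound at varying concentrations (0, 0.1, 0.5, 1, 5, 10 μM for the inhibitor) for 48 h. They were then incubated with 10% CCK-8 at 37 °C for 1 h, and absorbance was read at 450 nm to calculate viability.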

ANT1 in inTPCs = assay: ANT1/Slc25a4 expression in inTPCs; format: cell-based, C57BL/6 J mice; details: two days osteogenic induction, 1 μM CCCP
How it was run: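 Mouse tendon cells under 2 days of osteogenic induction were transfected with 100 nM Slc25a4 siRNA or control siRNA (RNAiMAX) for 2 days, with 1 μM test compound added on day 2. ANT1 protein was measured by western blot (RIPA lysis with protease/phosphatase inhibitors, 100 °C 10 min, SDS-PAGE, PVDF, 5% milk block, ECL, band densitometry). Slc25a4 mRNA was measured by SYBR qRT–PCR against Gapdh (2−ΔΔCt).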

inTPCs [7] = assay: Apoptosis; format: cell-based, C57BL/6 J mice; details: 1 μM CCCP or 5 μM CsA
[8] = no reference given; cited from earlier work
[9] = 1 μM CCCP or 5 μM CsA, three stimulation cycles in ODM, vs vehicle
[10] = two days osteogenic induction, 100 nM si-Slc25a4 two days, or 1 μM CCCP

Molecule	protein expression of OCN, RUNX2, ALP [1]	gene expression of Ocn, Runx2, Alpl [2]	p62 protein expression [3, 9]	protein expression of PINK1, Parkin, LC3BⅡ [3, 9]	gene expression of Pink1, Prkn, LC3b [4]	p62 gene expression [4]	ARS staining (inTPCs [5])	ALP staining (inTPCs [5])	toxicity of ANT1 inhibitors [8]	other results
cyclosporin A [CsA]	downregulated	suppressed	p62 accumulation	downregulated	suppressed	promoted	reduced	reduced		
OC1c2cc3ccc4cccc5ccc(c2C2OC2C1O)c3c45 (stereo not shown) [benzo(a)pyrene-7,8-dihydrodiol-9, 10-epoxide]										mitophagy (mitophagy): suppressed
N#CC(C#N)=NNc1cccc(Cl)c1 [CCCP, carbonyl cyanide 3-chlorophenylhydrazone]	upregulated	increased	p62 suppression	upregulated	increased	suppressed	increased	increased		protein expression of RUNX2, ALP [1, 10]: promoted; p62 protein expression [3, 10]: suppressed; protein expression of PINK1, Parkin, LC3BⅡ [3, 10]: promoted; cell viability (poisoning) (inTPCs [6]): did not cause poisoning; ANT1 protein expression (ANT1 in inTPCs): did not affect ANT1 expression; apoptosis (inTPCs [7]): did not cause poisoning (Fig. 3A and B) or apoptosis
C=C1[C@@H]2CC[C@H]3[C@]4(C)C[C@H](O[C@@H]5O[C@H](CO)[C@@H](OS(=O)(=O)O)[C@H](OS(=O)(=O)O)[C@H]5OC(=O)CC(C)C)CC(C(=O)O)(C(=O)O)[C@H]4CC[C@]3(C2)[C@H]1O [CATR, carboxyatractyloside]									toxic agents unsuitable for clinical use	
CO[C@H](C/C=C\C=C\CC/C=C/C[C@H](C)/C=C/C(=C\C(=O)O)CC(=O)O)/C(C)=C\C=C(/C)C(=O)O [BKA, bongkrekic acid]									toxic agents unsuitable for clinical use	
